Converted amounts (≈) assume the structure as drawn.
Experiments:
[1] = cited from earlier work
[2] = Solubility of celecoxib in oils and cosurfactants; type: physicochemical; conditions: thermodynamic from solid
Method in brief: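 Excess solid test compound was stirred magnetically in 2 mL of each neat oil or cosurfactant at room temperature for 24 hrs, then centrifuged at 10,000 rpm for 10 mins. The supernatant was passed through a 0.45 µm membrane, diluted with methanol, and quantified by HPLC on a 5 µm C18 reversed-phase column (4.6×250 mm).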

[3] = cited from earlier work; remark: listed apart in the source

Row | solubility at 24 h ([2]; PEG 400, organic solvent or mixture) | solubility at 24 h ([2]; ethanol, organic solvent or mixture) | solubility at 24 h ([2]; fish oil, oil or lipid) | solubility at 24 h ([2]; glycerine, organic solvent or mixture) | solubility at 24 h ([2]; medium-chain triglycerides (MCT oil), oil or lipid) | solubility at 24 h ([2]; oleic acid, oil or lipid) | solubility at 24 h ([2]; propylene glycol (PG), organic solvent or mixture) | SMILES | log partition coefficient [1] | solubility in water [3]
1 |  |  |  |  |  |  |  | CCN(CC)c1ccc2nc3c4ccccc4c(=O)cc-3oc2c1 [Nile red] | 5.0 | 
2 | 433 ± 31.7 mg/mL (≈ 1140 mM) | 79.2 ± 10.2 mg/mL (≈ 208 mM) | 3.25 ± 0.16 mg/mL (≈ 8.52 mM) | 0.42 ± 0.01 mg/mL (≈ 1.1 mM) | 11.6 ± 3.08 mg/mL (≈ 30.5 mM) | 0.73 ± 0.06 mg/mL (≈ 1.91 mM) | 24.2 ± 0.99 mg/mL (≈ 63.6 mM) | Cc1ccc(-c2cc(C(F)(F)F)nn2-c2ccc(S(N)(=O)=O)cc2)cc1 [celecoxib, Celecoxib] |  | 0.00255 to 0.00457 mg/mL

Source: publication PMC6503206 (International Journal of Nanomedicine, 2019)
